Compound activity from PubChem BioAssay.
MEKK2wt PB1 HTS: raises or lowers MEK5 binding to wildtype human MEKK2 PB1 domain; AID 1531; actives 1.1% (n = 290,000); bead flow cytometry, Alexa488-MEK5 binding to MEKK2 WT; actives lie on both sides; Q9Y2U5; binding response (% of control), % at 10 µM; in the data active = binding response below about 67% or above about 130%
UBC13 polyUb: blocks human UBC13 polyubiquitin chain formation; P61088; TR-FRET; inhibition, % at 20 µM; actives 0.47% (n = 330,000); AID 485273; in the data active = inhibition above about 45%, passing the limit was not always enough
Apaf1 inhib: blocks human Apaf-1 apoptosome activity; actives 0.71% (n = 330,000); O14727; reconstituted apoptosome caspase-3 activity, DEVD-Rh110 fluorescence; inhibition, % at 20 µM; active = inhibition of at least 40% at 20 µM;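 also: plate controls were DMSO wells for no effect and DEVD-CHO caspase inhibitor wells for full effect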
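Material: reconstituted apoptosome with Apaf-1, cytochrome c, caspase-9, procaspase-3, dATP / Buffer or medium: pH 7.5 Hepes buffer with CHAPS, BSA, DTT / Also added: cytochrome c with DEVD-Rh110 / Schedule: compound with Apaf-1, dATP, procaspase-3 30 min, then 50 min reaction, room temperature / Technique: rhodamine 110 fluorescence at Ex 480/Em 540 nm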
MEKK2 mut-MEK5: signal of MEK5 binding to mutant human MEKK2 PB1 domain. bead flow cytometry, Alexa488-MEK5 binding to MEKK2 mutant. percent response, % at 10 µM. actives 0.35% (n = 290,000). AID 1530; in the data active = percent response above about 24%, passing the limit was not always enough
MEKK3 PB1 HTS: modulators (inhibitors or enhancers) of MEK5 binding to human MEKK3 PB1 domain. bead-based flow cytometry, Alexa488-MEK5 binding to MEKK3; actives lie on both sides; 0 = blocked by unlabeled MEK5, 100 = vehicle. actives 1.4% (n = 290,000). Q99759. binding response (% of control), % at 10 µM. AID 1529;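 active = binding response more than 3 SD above or below the average of its plate-row segment, actives on both sides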;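 also: Alexa488 bead fluorescence after subtracting the streptavidin-only scavenger bead signal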
PREPL inhibitor: inhibitors of human prolyl oligopeptidase-like enzyme PREPL; actives 0.68% (n = 320,000); recombinant PREPL, fluorescence polarization activity-based probe; Q4J6C6; inhibition, % at 5.96 µM; in the data active = inhibition above about 43%;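 also: 0% = enzyme with DMSO and 100% = wells lacking enzyme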
Apaf-1 inh conf2: confirmation of Apaf-1 inhibitors. shares compounds with Apaf1 inhib. reconstituted apoptosome, caspase-3 DEVD-Rh110 fluorescence. inhibition, % at 20 µM. actives 25% (n = 1,800). AID 504614;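 active = mean inhibition of at least 40% at 20 µM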;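 also: plate controls were DMSO wells for no effect and DEVD-CHO caspase inhibitor control wells for full effect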
Rh110 quench: interferes with Rh110 fluorescence, flagging false Apaf-1 inhibitors. shares compounds with Apaf1 inhib. Rh110 fluorescence interference, quenched caspase reaction. activation (fluorescence interference), % at 20 µM. 1,800 tested, under 10 active;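 active = signal rise of 40% or more at 20 µM, treated as a fluorescence artifact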
Fluor interf inh: shows fluorescence interference in the Apaf-1 inhibitor assay format | IC50, µM | fluorescence interference counterscreen, Apaf-1 assay format | shares compounds with Apaf1 inhib | 460 tested, under 10 active | AID 588538; call rule not given here
Active calls of the source: *; x = no result shown. In the library only some 3.1% were active in any assay of this set; here they are far more common.

SMILES	MEKK2wt PB1 HTS	UBC13 polyUb	Apaf1 inhib	MEKK2 mut-MEK5	MEKK3 PB1 HTS	PREPL inhibitor	Apaf-1 inh conf2	Rh110 quench	others
COc1cc(CCc2ccccc2)c(C(=O)O)c(O)c1C/C=C(/C)CCC=C(C)C	x	x	43*	x	x	x	37	18
N#CC1=C(N)Oc2n[nH]c(-c3cccs3)c2C1c1ccoc1 (centres undefined)	105	-19	3	5	101	2	x	x
Cc1ccc(-c2ccc(/C=C3\C(=O)ON=C3c3ccccc3)o2)c([N+](=O)[O-])c1	95	-23	-17	0	95	14	x	x
C/C(=N/NC(=O)Cc1cc(=O)[nH][nH]1)c1ccc([N+](=O)[O-])cc1	99	-5	55*	-2	96	5	8	-6
C/C(=N\NC(=O)CNc1cccc2ccccc12)c1ccccc1	93	1	83*	2	100	22	15	8
CCC(CO)Oc1cc(NCc2ccc(O)cc2)c2ncn(C(C)C)c2c1 (centres undefined)	x	4	4	x	x	17	x	x
O=C1C=CN2CCOCC2C1 (centres undefined)	x	-1	0	x	x	5	x	x
CN(c1ccccc1)S(=O)(=O)c1cccc(C(=O)NCc2ccccc2CN2CCCC2)c1	x	11	52*	x	x	23	21	6
O=C(CCc1nc2ccccc2s1)OCC(=O)c1ccccc1	102	10	11	7	96	-2	x	x
CC(C)OCC(O)CN1CCN(CCN2C(=O)c3cccc4cccc(c34)C2=O)CC1 (centres undefined)	100	-11	-1	3	101	5	x	x
CCN(Cc1ccccc1)S(=O)(=O)c1ccc(C(=O)N(CCCN(C)C)c2nc3cc(OC)ccc3s2)cc1	x	39	40*	x	x	23	15	12
Cc1cc(SCC2=NNC(=O)C2)c(Cl)cc1Cl	99	-7	47*	0	107	8	33	-1
CCOC(=O)C1(CCc2ccccc2)CCN(C(=O)Cc2nonc2C)CC1	99	-2	7	1	103	-4	x	x
COc1ccc(OC)c(C2=NOC(C(=O)Nc3ccc4c(c3)OCCO4)C2)c1 (centres undefined)	106	5	42*	8	105	-4	5	1
O=C(NCc1nnc(SCC(=O)N2CCCC2)o1)c1ccccc1	109	0	-2	8	104	2	x	x
Clc1ccc(-c2cn3nc4c(nc3n2)CCCC4)cc1	102	-14	65*	-5	104	12	53*	7	Fluor interf inh=>100
Cc1cc(C)c2nc(N(CCCN(C)C)C(=O)c3ccc4c(c3)CCCC4)sc2c1	x	26	42*	x	x	-51	21	12
CCc1ccccc1N1C(=O)C(Cl)=C(N2CCOCC2)C1=O	101	-4	3	1	99	1	x	x
O=S(=O)(c1ccc(F)c(F)c1)N1CCN(Cc2ccc3c(c2)OCO3)CC1	116	0	-2	15	116	3	x	x
Cc1ccc(NC(=O)c2ncn(CC(=O)N[C@H](CO)Cc3c[nH]c4ccccc34)n2)cc1C	x	x	74*	x	x	x	7	11
COc1cc(C(CC(=O)N2CCOCC2)c2c(OC)cc(OC)c3ccc(=O)oc23)cc(OC)c1OC (centres undefined)	134	-2	-4	3	118	3	x	x
COc1cc(C(=O)Nc2cccc(-c3cn4cccnc4n3)c2)cc(OC)c1OC	101	28	-5	2	101	-6	x	x
COC(=O)c1ccccc1OCCOc1ccccc1C(=O)OC	103	3	6	1	101	5	x	x
N#Cc1c(NCCO)nc(NCc2ccccc2)c2c1CCN(Cc1ccccc1)C2	107	-17	60*	2	107	24	25	12
